Gli-Sufu antag – antagonists of Gli-Sufu signaling | Sufu-KO-LIGHT fibroblasts, Gli luciferase reporter luminescence | inhibition, % at 5 µM | 340,000 compounds, 0.74% hits;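 active = inhibition above about 55%, limit read from the data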
CHOP inh – blocks CHOP induction under ER stress; CHO-K1 CHOP-promoter luciferase, tunicamycin-induced, 15-18 h; AID 2732; inhibition, % at 10 µM; 220,000 compounds, 3.8% hits;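 active = compounds that reduced the stress-induced luciferase reporter signal by more than about 70% of percent inhibition, limit read from the data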
UPR CHOP act – activators of apoptotic arm of unfolded protein response (CHOP); CHO-CHOP luciferase reporter, UPR activation, luminescence; percent of tunicamycin response over DMSO baseline; activation, % at 10 µM; 330,000 compounds, 0.34% hits; AID 449763;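 active = at 10 µM dose, activation of 40% or more, normalized to positive control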
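System: CHO-CHOP luciferase reporter cell line; amount: 500 cells/well; buffer or medium: F12 medium containing 10% fetal bovine serum; incubation: 6 h compound exposure at 37 °C after overnight seeding; measured by: luciferase luminescence after 10 min with Steady-Glo reagent; evaluation: % reporter activation, DMSO baseline versus tunicamycin full activation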
Jurkat NFkB inh – lowers PMA/ionomycin-induced NF-kB signal in Jurkat cells. PMA/ionomycin-induced NF-kB luciferase reporter, luminescence. inhibition, % at 4 µM. 330,000 compounds, 0.53% hits; in the data active = inhibition above about 50%
XBP1 UPR activ – adaptive UPR (XBP1) activation | CHO-XBP1 luciferase reporter, IRE1-XBP1 UPR activation, luminescence; percent of tunicamycin response, DMSO as zero | activation, % at 20 µM | 330,000 compounds, 0.33% hits | AID 463104;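 active = versus positive control, 20 µM dose yields 30% or more activation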
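assay system = CHO-XBP1 luciferase reporter cells | amount = 1000 cells/well | buffer or medium = F12 plus 10% FBS | compound dosing = single point, 20 µM final compound, 1% DMSO | incubation = 16-18 h cell attachment at 37 °C, then 6 h compound exposure | detection = Steady-Glo luminescence read | controls = tunicamycin 10 µg/mL and vehicle-only wells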
697 NFkB inh – inhibitors of the PMA/ionomycin-induced NF-kB reporter in 697 B cells; 697 B-cell NF-kB luciferase reporter, 16 h; inhibition, % at 4 µM; 330,000 compounds, 0.33% hits; AID 435022; in the data active = inhibition above about 35%
697 NFkB conf – inhibitors of the PMA/ionomycin-induced NF-kB reporter in 697 B cells, retest | 697 B-cell NF-kB luciferase, 16 h | shares compounds with 697 NFkB inh | AID 449746 | 2,000 compounds, 35% hits | inhibition, % at 4 µM; in the data active = inhibition mostly above about 28%, no sharp cut-off; inactive = mostly below about 22%
Numbers stand for hits. Only some compounds are listed: those with a hit (about 3.9% of all), similar ones and a draw of the others.

Results for COc1ccc(NC(=O)CN(C)C(=O)c2cn(-c3ccccc3)nc2-c2ccc(Cl)cc2)cc1 ?
Gli-Sufu antag: inactive; UPR CHOP act: inactive; Jurkat NFkB inh: inactive; XBP1 UPR activ: inactive; 697 NFkB inh: inactive

How did Nc1nn(-c2ccccc2)c(N)c1N=Nc1ccccc1F do in these assays?
Gli-Sufu antag: inactive; CHOP inh: inactive; UPR CHOP act: inactive; Jurkat NFkB inh: inactive; XBP1 UPR activ: inactive; 697 NFkB inh: inactive; 697 NFkB conf: inactive

Results for CCC(=O)N1c2ccc(S(=O)(=O)N3CCN(CC)CC3)cc2CC1C (stereo not drawn) ?
Gli-Sufu antag: inactive; UPR CHOP act: inactive; Jurkat NFkB inh: inactive; XBP1 UPR activ: inactive; 697 NFkB inh: inactive

Results for CCCOc1ccc(/C(O)=C2\C(=O)C(=O)N(c3ccccn3)C2c2ccccc2F)cc1C (stereo not drawn) ?
Gli-Sufu antag: inactive; UPR CHOP act: inactive; Jurkat NFkB inh: inactive; XBP1 UPR activ: inactive; 697 NFkB inh: inactive

How did Fc1ccc(-c2nnc3ccc(N4CCCC4)nn23)cc1 do in these assays?
Gli-Sufu antag: inactive; CHOP inh: inactive; UPR CHOP act: inactive; Jurkat NFkB inh: inactive; XBP1 UPR activ: inactive; 697 NFkB inh: inactive

Results for CCN(CC(=O)Nc1c(F)cccc1F)C(=O)c1cc([N+](=O)[O-])ccc1N1CCCCC1 ?
Gli-Sufu antag: inactive; UPR CHOP act: inactive; Jurkat NFkB inh: inactive; XBP1 UPR activ: inactive; 697 NFkB inh: 35.3; 697 NFkB conf: 43.7

How did COc1ccc(OC)c(C(=O)c2coc3ccc(OC(C)=O)cc23)c1 do in these assays?
Gli-Sufu antag: inactive; CHOP inh: inactive; UPR CHOP act: inactive; Jurkat NFkB inh: inactive; XBP1 UPR activ: inactive; 697 NFkB inh: inactive

Results for CC(=O)/C(C#N)=C1\NC(=O)C(Cc2cc(Cl)ccc2Cl)S1 (stereo not drawn) ?
Gli-Sufu antag: inactive; CHOP inh: inactive; UPR CHOP act: inactive; Jurkat NFkB inh: inactive; XBP1 UPR activ: inactive; 697 NFkB inh: inactive; 697 NFkB conf: inactive

What do the screens show for `CCc1cccc(NC(=O)c2ccc(CNc3c(N4CCCC4)c(=O)c3=O)cc2)c1`?
Gli-Sufu antag: inactive; CHOP inh: inactive; UPR CHOP act: inactive; Jurkat NFkB inh: inactive; XBP1 UPR activ: inactive; 697 NFkB inh: 42; 697 NFkB conf: 33

Results for Cc1cccc(Cn2c(=O)n(Cc3ccco3)c(=O)c3ccccc32)c1 ?
Gli-Sufu antag: inactive; CHOP inh: inactive; UPR CHOP act: inactive; Jurkat NFkB inh: inactive; XBP1 UPR activ: inactive; 697 NFkB inh: inactive

Results for CCCC(=O)N1c2ccccc2[C@@H](N(C(C)=O)c2ccccc2)C[C@H]1C ?
Gli-Sufu antag: inactive; CHOP inh: inactive; UPR CHOP act: inactive; Jurkat NFkB inh: inactive; XBP1 UPR activ: inactive; 697 NFkB inh: inactive

Results for CCc1ccc(S(=O)(=O)Nc2cccc(-c3ccc4nnc(C)n4n3)c2)s1 ?
Gli-Sufu antag: inactive; UPR CHOP act: inactive; Jurkat NFkB inh: inactive; XBP1 UPR activ: inactive; 697 NFkB inh: 38; 697 NFkB conf: inactive

Results for CCN(C(=O)COC(=O)CCCc1c[nH]c2ccccc12)c1c(N)n(Cc2ccccc2)c(=O)[nH]c1=O ?
Gli-Sufu antag: inactive

Results for Cc1noc(COc2ccccc2OCC(N)=O)c1Cl ?
Gli-Sufu antag: inactive; CHOP inh: inactive; UPR CHOP act: inactive; Jurkat NFkB inh: inactive; XBP1 UPR activ: inactive; 697 NFkB inh: 38; 697 NFkB conf: inactive

What do the screens show for `O=C(Cn1nnc(-c2ccccc2)n1)NCc1ccco1`?
Gli-Sufu antag: inactive; CHOP inh: inactive; UPR CHOP act: inactive; Jurkat NFkB inh: inactive; XBP1 UPR activ: inactive; 697 NFkB inh: inactive

Results for CCOc1ccc(/C=C2\SC(=S)N(CCC(=O)Nc3ccc(C(=O)O)cc3)C2=O)cc1 ?
Gli-Sufu antag: inactive; UPR CHOP act: inactive; Jurkat NFkB inh: inactive; XBP1 UPR activ: inactive; 697 NFkB inh: 81; 697 NFkB conf: 77

What do the screens show for `COc1cccc(-n2c(C)nc3c(cnn3-c3ccc(Cl)cc3)c2=O)c1`?
Gli-Sufu antag: inactive; CHOP inh: inactive; UPR CHOP act: inactive; Jurkat NFkB inh: inactive; XBP1 UPR activ: inactive; 697 NFkB inh: inactive

Results for O=C(CCCN1C(=O)/C(=C/c2ccc3c(c2)OCO3)SC1=S)Nc1ccc(C(=O)O)cc1 ?
Gli-Sufu antag: inactive; UPR CHOP act: inactive; Jurkat NFkB inh: inactive; XBP1 UPR activ: inactive; 697 NFkB inh: 78; 697 NFkB conf: 78

What do the screens show for `O=c1cc(-c2ccc(O)c(O)c2)oc2ccc3ccccc3c12`?
Gli-Sufu antag: inactive; UPR CHOP act: inactive; Jurkat NFkB inh: inactive; XBP1 UPR activ: inactive; 697 NFkB inh: inactive; 697 NFkB conf: inactive

Results for CCN(CC)S(=O)(=O)c1ccc2c(c1)nc(CCC(=O)Nc1cccc(C(F)(F)F)c1)n2CC ?
Gli-Sufu antag: inactive; CHOP inh: inactive; UPR CHOP act: inactive; Jurkat NFkB inh: inactive; XBP1 UPR activ: inactive; 697 NFkB inh: inactive

How did COc1ccc(/C=N\NC(=O)c2sccc2C)cc1Cn1nc(C)cc1C do in these assays?
Gli-Sufu antag: inactive; UPR CHOP act: inactive; Jurkat NFkB inh: inactive; XBP1 UPR activ: inactive; 697 NFkB inh: 39; 697 NFkB conf: 44

What do the screens show for `O=C(Nc1ccc(N2CCCC2)cc1)c1cccc(F)c1`?
Gli-Sufu antag: inactive; UPR CHOP act: inactive; Jurkat NFkB inh: inactive; XBP1 UPR activ: inactive; 697 NFkB inh: inactive; 697 NFkB conf: inactive

How did COc1cc(-c2nc(C(=O)NCC3CCCO3)cc3c2[nH]c2ccccc23)cc(OC)c1OC (stereo not drawn) do in these assays?
Gli-Sufu antag: inactive; UPR CHOP act: inactive; Jurkat NFkB inh: inactive; XBP1 UPR activ: inactive; 697 NFkB inh: 36; 697 NFkB conf: 40

Results for Cc1cc(C(=O)CN2C(=O)C(=O)N(Cc3ccco3)C2=O)c(C)n1CCc1ccc(F)cc1 ?
Gli-Sufu antag: inactive; UPR CHOP act: inactive; Jurkat NFkB inh: inactive; XBP1 UPR activ: inactive; 697 NFkB inh: inactive

Results for O=C(Nc1ccccc1F)c1cc(S(=O)(=O)N2CCOCC2)ccc1N1CCOCC1 ?
Gli-Sufu antag: inactive; UPR CHOP act: inactive; Jurkat NFkB inh: inactive; XBP1 UPR activ: inactive; 697 NFkB inh: inactive

How did Cc1oc(-c2ccc(-c3ccccc3)cc2)nc1CN(C)C1CCOC1 (stereo not drawn) do in these assays?
Gli-Sufu antag: inactive; CHOP inh: inactive; UPR CHOP act: inactive; Jurkat NFkB inh: inactive; XBP1 UPR activ: inactive; 697 NFkB inh: inactive; 697 NFkB conf: inactive

How did Cc1cc(OC(=O)c2ccccc2Cl)cc(=O)n1C do in these assays?
Gli-Sufu antag: inactive; CHOP inh: inactive; UPR CHOP act: inactive; Jurkat NFkB inh: inactive; XBP1 UPR activ: inactive; 697 NFkB inh: 39; 697 NFkB conf: 47

Results for CC(OC(=O)CCN1C(=O)C2CC=CCC2C1=O)C(=O)Nc1ccc(F)cc1 (stereo not drawn) ?
Gli-Sufu antag: inactive

What do the screens show for `COC(=O)Nc1nc2ccc(C(=O)c3cccs3)cc2[nH]1`?
Gli-Sufu antag: inactive; CHOP inh: inactive; UPR CHOP act: inactive; Jurkat NFkB inh: inactive; XBP1 UPR activ: inactive; 697 NFkB inh: inactive; 697 NFkB conf: inactive

Assay outcomes: PubChem, several laboratories
